In article PMC7392586 (Circulation, 2020):
“And” between values parts separate entries of the source, which are not always exact repeats. Equal entries are not always repeated. Where two headings read alike, the source gives them in different places.

What was measured:
[1] = tested on: platelet reactivity index; details: CANTIC study; cited from earlier work
platelet inhibition = details: pharmacodynamic data on cangrelor; cited from earlier work
[2] = tested on: platelet reactivity (P2Y12 reaction units); details: cited from earlier work; for HRPR (VerifyNow, cutoff PRU >208): 15 STEMI patients pretreated with ticagrelor
platelet function = details: 16 cardiac arrest survivors with STEMI, cited from earlier work
[3] = tested on: ADP-induced platelet aggregation in whole blood; details: cited from earlier work; for mean platelet inhibition before the end of infusion / patients achieving 100% platelet inhibition: part 2 of the trial; for mean platelet inhibition before the end of infusion: cangrelor 4 μg/kg/min
[4] = tested on: ADP-induced platelet aggregation in platelet-rich plasma; assay: Light transmittance aggregometry; type: in vivo, human; details: for %IPA using LTA with ADP 20 µmol/L: at 30 minutes (primary endpoint), mean±SD
[5] = tested on: ADP-induced platelet aggregation in whole blood; assay: Multiple electrode aggregometry; type: in vivo, human; details: % of patients
In short: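 STEMI patients not previously given a P2Y12 inhibitor. Hirudin-anticoagulated whole blood drawn at baseline and at 15 min, 30 min, 1, 2, 3 and 4–6 h after the study drug (bolus completion or oral ingestion); done at 2 centres. Blood diluted 1:2 in 0.9% NaCl, ADP-stimulated, aggregation recorded 6 min; AUC units. High residual reactivity: >46 U; percent of patients.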

Molecule: CSCCNc1nc(SCCC(F)(F)F)nc2c1ncn2[C@@H]1O[C@H](COP(=O)(O)OP(=O)(O)C(Cl)(Cl)P(=O)(O)O)[C@@H](O)[C@H]1O [Cangrelor]
- nonresponders at vasodilator-stimulated phosphoprotein assay during drug infusion [1]: 3 out of 22
- degree of platelet inhibition (platelet inhibition): > 80%
- patients with PRU higher than 208 U during drug infusion ([2]; CANTIC study): No patient
- HRPR (VerifyNow, cutoff PRU >208) ([2]; at 15 minutes): 6.7%
- HRPR (VerifyNow, cutoff PRU >208) ([2]; at 1 hour): 0%
- HRPR rate (VerifyNow, cutoff PRU >208) ([2]; at the time of balloon inflation, 50 STEMI patients): 10%
- platelet function, median (Multiplate Analyzer) (platelet function; targeted temperature management, interquartile range 10 to 25): 18 U
- HRPR (Multiplate Analyzer, <46 U cutoff) (platelet function): none had HRPR
- mean IPA ([3]; infusion 4 μg/kg/min for up to 69 hours, at 24 hours, 14 patients with unstable angina or non–Q-wave MI, whole blood impedance aggregometry, ADP 3 μmol/L): 98.7±2.1%
- mean %IPA ([3]; infusion at 4 μg/kg/min, elective or urgent PCI, impedance aggregometry in heparinized blood, ADP 3 μmol/L): 99%
- mean platelet inhibition before the end of infusion [3]: 100%
- patients achieving 100% platelet inhibition [3]: 95%
- %IPA using LTA with ADP 20 µmol/L [4]: 34.1±22.5%
- High residual platelet reactivity: AUC>46 using ADPtest (Multiplate) ([5]; at 15 minutes): 8.6%
- High residual platelet reactivity: AUC>46 using ADPtest (Multiplate) ([5]; at 30 minutes): ≈ 14%
- High residual platelet reactivity: AUC>46 using ADPtest (Multiplate) ([5]; at 2 hours): ≈ 14%

Molecule: CC(=O)Oc1cc2c(s1)CCN(C(C(=O)C1CC1)c1ccccc1F)C2 (stereo not shown) [Chewed Prasugrel, Prasugrel]
- %IPA using LTA with ADP 20 µmol/L [4]: 10.5±11.0%

Molecule: CC(=O)Oc1cc2c(s1)CCN(C(C(=O)C1CC1)c1ccccc1F)C2 (stereo not shown) [Integral Prasugrel, Prasugrel]
- %IPA using LTA with ADP 20 µmol/L [4]: 6.3±11.4%

Molecule: CCCCS(=O)(=O)N[C@@H](Cc1ccc(OCCCCC2CCNCC2)cc1)C(=O)O [Tirofiban]
- %IPA using LTA with ADP 20 µmol/L [4]: 95.0±8.9% and 95.0±9.0%
- HRPR rates (platelet aggregation >59% at LTA after ADP 20 µmol/L) ([4]; during drug infusion / within the first 2 hours): No patient

B1: abciximab (antibody, chains of the INN, looked up, V domains shown)
VH: EVQLQQSGTVLARPGASVKMSCEASGYTFTNYWMHWVKQRPGQGLEWIGAIYPGNSDTSYIQKFKGKAKLTAVTSTTSVYMELSSLTNEDSAVYYCTLYDGYYVFAYWGQGTLVTVSA
VL: EIVLTQSPVTLSVTPGDSVSLSCRASRDISNNLHWFQQTSHESPRLLIKYASQSMSGIPSRFSGSGSGTDFTLSINSVETEDFGMYFCQQTNSWPYTFGGGTKLEIK
modifications: Fab
- mean platelet inhibition before the end of infusion [3]: 100%
- patients achieving 100% platelet inhibition [3]: 100%
